Measurements: the M2OR odorant receptor database

What was measured:
Conditions in all cases: stereoisomer not certain
OR6X1 (Homo sapiens) = OR6X1 (Homo sapiens) (UniProt Q8NH79)
Method in brief: (§1)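 Whether a receptor–molecule pair is responsive (active) rests on the original authors' judgment that its measured signal was statistically different from baseline. Pairs without that judgment are non-responsive (inactive). Sources used varied assay methods, commonly transient luciferase assays in mammalian cell lines.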

OR6Y1 (Homo sapiens) = OR6Y1 (Homo sapiens) (UniProt Q8NGX8)
Chain of OR6Y1 (Homo sapiens) (Q8NGX8 whole entry): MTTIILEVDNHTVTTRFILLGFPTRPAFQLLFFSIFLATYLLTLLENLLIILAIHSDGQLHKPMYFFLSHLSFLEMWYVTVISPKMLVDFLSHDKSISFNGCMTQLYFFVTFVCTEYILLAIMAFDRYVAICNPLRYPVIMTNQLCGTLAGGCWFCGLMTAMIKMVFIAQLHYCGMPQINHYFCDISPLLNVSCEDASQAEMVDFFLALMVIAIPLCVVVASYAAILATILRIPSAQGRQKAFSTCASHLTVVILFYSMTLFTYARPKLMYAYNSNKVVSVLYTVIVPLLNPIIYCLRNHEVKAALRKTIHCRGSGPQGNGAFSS
Method in brief: as §1

OR7A10 (Homo sapiens) = OR7A10 (Homo sapiens) (UniProt O76100)
Chain of OR7A10 (Homo sapiens) (O76100 whole entry): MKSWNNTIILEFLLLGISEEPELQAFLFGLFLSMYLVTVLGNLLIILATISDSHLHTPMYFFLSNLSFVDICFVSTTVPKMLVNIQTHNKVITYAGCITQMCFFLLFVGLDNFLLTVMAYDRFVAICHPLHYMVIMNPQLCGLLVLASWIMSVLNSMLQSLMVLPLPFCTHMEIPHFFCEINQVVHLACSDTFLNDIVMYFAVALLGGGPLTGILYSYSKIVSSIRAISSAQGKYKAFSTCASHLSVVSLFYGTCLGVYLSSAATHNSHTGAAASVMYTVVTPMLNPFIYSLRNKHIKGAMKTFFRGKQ
Method in brief: as §1

OR7A17 (Homo sapiens) = OR7A17 (Homo sapiens) (UniProt O14581)
Chain of OR7A17 (Homo sapiens) (O14581 whole entry): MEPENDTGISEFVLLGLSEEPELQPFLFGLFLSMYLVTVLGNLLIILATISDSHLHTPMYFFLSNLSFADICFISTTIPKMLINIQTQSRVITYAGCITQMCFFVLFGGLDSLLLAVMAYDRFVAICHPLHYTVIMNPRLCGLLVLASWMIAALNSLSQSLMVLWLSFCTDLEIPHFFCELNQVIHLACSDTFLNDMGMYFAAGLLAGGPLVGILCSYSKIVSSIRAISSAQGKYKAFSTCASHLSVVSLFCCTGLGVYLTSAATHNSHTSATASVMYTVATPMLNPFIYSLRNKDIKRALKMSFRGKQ
Method in brief: as §1

OR7A5 (Homo sapiens) = OR7A5 (Homo sapiens) (UniProt Q15622)
Chain of OR7A5 (Homo sapiens) (Q15622 whole entry): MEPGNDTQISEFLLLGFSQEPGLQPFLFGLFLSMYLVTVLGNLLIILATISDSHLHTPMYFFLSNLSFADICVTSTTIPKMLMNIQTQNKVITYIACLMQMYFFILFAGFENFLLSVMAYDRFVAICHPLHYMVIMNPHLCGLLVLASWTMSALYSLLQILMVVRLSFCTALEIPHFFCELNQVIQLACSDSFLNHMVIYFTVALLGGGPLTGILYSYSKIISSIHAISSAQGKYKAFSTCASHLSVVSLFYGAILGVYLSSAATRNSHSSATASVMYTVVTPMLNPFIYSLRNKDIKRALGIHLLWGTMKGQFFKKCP
Method in brief: as §1

OR7C1 (Homo sapiens) = OR7C1 (Homo sapiens) (UniProt O76099)
Chain of OR7C1 (Homo sapiens) (O76099 whole entry): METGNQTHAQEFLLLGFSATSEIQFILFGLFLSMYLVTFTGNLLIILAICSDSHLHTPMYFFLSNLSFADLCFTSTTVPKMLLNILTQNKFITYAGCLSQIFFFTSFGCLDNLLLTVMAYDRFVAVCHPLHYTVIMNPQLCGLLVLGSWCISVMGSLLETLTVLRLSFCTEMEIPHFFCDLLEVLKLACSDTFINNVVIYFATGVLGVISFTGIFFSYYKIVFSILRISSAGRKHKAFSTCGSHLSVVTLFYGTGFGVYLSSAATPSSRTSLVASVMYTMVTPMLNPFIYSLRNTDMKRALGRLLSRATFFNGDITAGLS
Method in brief: as §1

OR7C2 (Homo sapiens) = OR7C2 (Homo sapiens) (UniProt O60412)
Chain of OR7C2 (Homo sapiens) (O60412 whole entry): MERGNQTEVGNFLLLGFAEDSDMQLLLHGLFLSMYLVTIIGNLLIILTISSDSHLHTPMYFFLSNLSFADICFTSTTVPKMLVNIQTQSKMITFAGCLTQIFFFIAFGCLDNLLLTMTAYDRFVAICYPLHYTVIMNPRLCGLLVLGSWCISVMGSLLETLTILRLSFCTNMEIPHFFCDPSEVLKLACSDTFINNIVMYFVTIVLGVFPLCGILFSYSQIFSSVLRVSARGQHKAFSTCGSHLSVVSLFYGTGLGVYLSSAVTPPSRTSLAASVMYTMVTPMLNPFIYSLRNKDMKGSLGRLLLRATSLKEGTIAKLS
Method in brief: as §1

OR7D2 (Homo sapiens) = OR7D2 (Homo sapiens) (UniProt Q96RA2)
Chain of OR7D2 (Homo sapiens) (Q96RA2 whole entry): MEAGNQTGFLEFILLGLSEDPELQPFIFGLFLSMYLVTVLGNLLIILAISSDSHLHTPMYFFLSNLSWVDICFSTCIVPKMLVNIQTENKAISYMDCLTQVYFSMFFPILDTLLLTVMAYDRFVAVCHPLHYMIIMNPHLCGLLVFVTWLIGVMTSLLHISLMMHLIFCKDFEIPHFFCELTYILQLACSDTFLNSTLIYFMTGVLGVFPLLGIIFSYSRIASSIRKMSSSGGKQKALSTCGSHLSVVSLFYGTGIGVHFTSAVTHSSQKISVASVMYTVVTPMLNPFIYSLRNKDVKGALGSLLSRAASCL
Method in brief: as §1

OR7A5 M81I = system: OR7A5 M81I
Chain of OR7A5 M81I (as listed by the source, stated change not applied): as the sequence (Q15622 whole entry) above, with M81I counted along it
Method in brief: as §1

OR7C1 V126I E171K = system: OR7C1 V126I E171K
Method in brief: as §1

Measured: odorant receptor agonist call;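 also: active if original authors judged signal statistically different from baseline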

Chain of OR6X1 (Homo sapiens) (Q8NH79 whole entry): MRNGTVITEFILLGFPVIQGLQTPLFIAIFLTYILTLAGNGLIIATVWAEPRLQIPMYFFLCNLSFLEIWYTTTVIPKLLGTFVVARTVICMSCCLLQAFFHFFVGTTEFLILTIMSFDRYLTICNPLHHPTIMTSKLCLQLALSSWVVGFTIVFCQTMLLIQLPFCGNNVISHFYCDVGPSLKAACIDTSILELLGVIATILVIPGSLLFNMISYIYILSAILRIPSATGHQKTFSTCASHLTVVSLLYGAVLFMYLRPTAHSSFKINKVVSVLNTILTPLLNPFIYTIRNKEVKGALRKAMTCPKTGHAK

Cc1c([N+](=O)[O-])c(C)c([N+](=O)[O-])c(C(C)(C)C)c1[N+](=O)[O-]
inactive: OR6X1 (Homo sapiens) | OR6Y1 (Homo sapiens) | OR7A10 (Homo sapiens) | OR7A17 (Homo sapiens) | OR7A5 (Homo sapiens) | OR7C1 (Homo sapiens) | OR7C2 (Homo sapiens) | OR7D2 (Homo sapiens)

C=CCOC(=O)Cc1ccccc1
inactive: OR6X1 (Homo sapiens) | OR6Y1 (Homo sapiens) | OR7A10 (Homo sapiens) | OR7A17 (Homo sapiens) | OR7A5 (Homo sapiens) | OR7A5 M81I | OR7C1 (Homo sapiens) | OR7C1 V126I E171K | OR7C2 (Homo sapiens) | OR7D2 (Homo sapiens)
